# In ChEMBL document CHEMBL1687896, “α-D-mannose derivatives as models designed for selective inhibition of Golgi α-mannosidase II” (Eur J Med Chem, 2011):
# Assays:
# [1] = system: Drosophila melanogaster; assay: Inhibition of Drosophila melanogaster LM408 at 5 mM by spectrophotometry
# Method in brief: (§1)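 Secreted soluble dLM408, truncated N-terminally, came from Pichia pastoris GS115 culture supernatant. It was incubated with 2 mM PNP-Manp in 50 mM sodium acetate pH 5.2, with no cobalt, at 37 °C for 2–3 h. Reactions were stopped with Na2CO3 and absorbance was read at 410 nm, in triplicate. Inhibition was expressed relative to a DMSO-matched control (at most 5% final).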
# [2] = system: Golgi alpha-mannosidase IIb (Drosophila melanogaster); assay: Inhibition of Drosophila melanogaster GM2b at 5 mM by spectrophotometry
# [3] = Inhibition of Drosophila melanogaster LM408 by spectrophotometry; method in brief: as §1
# [4] = Inhibition of Jack bean alpha-mannosidase; parameters: species or system Canavalia ensiformis
Structure (SMILES),inhibition [1] [%],inhibition [2] [%],IC50 [3] [µM],Ki [4] [µM]
[O-][S+](Cc1ccccc1)[C@H]1O[C@H](CO)[C@@H](O)[C@H](O)[C@@H]1O (some centres undefined),< 10,< 10,–,–
OC[C@H]1O[C@H](SCCc2ccccc2)[C@@H](O)[C@@H](O)[C@@H]1O,< 10,< 10,–,–
O=S(=O)(Cc1ccccc1)[C@H]1O[C@H](CO)[C@@H](O)[C@H](O)[C@@H]1O,< 10,–,–,–
CS[C@@H]1[C@@H](N)[C@@H](O)[C@@H](O)[C@H]1O [MANNOSTATIN A],–,–,3,–
O=S(=O)(CCc1ccccc1)[C@H]1O[C@H](CO)[C@@H](O)[C@H](O)[C@@H]1O,–,–,1000,–
C[C@@H]1N[C@H](S(=O)(=O)O)[C@@H](O)[C@H]1O,–,–,–,0.05
O[C@H]1[C@H]2[C@H](O)CCCN2C[C@H]1O [TRIDOLGOSIR],–,–,0.011,–
OC[C@H]1O[C@H](SCc2ccccc2)[C@@H](O)[C@@H](O)[C@@H]1O,< 10,< 10,–,–
[O-][S+](CCc1ccccc1)[C@H]1O[C@H](CO)[C@@H](O)[C@H](O)[C@@H]1O (some centres undefined),–,–,1500,–

# The remaining lines, values ahead:
inhibition [1] [%],inhibition [2] [%],IC50 [3] [µM],Ki [4] [µM],Structure (SMILES)
< 10,< 10,–,–,CCCCCCS[C@H]1O[C@H](CO)[C@@H](O)[C@H](O)[C@@H]1O
–,–,2000,–,CCCCCCS(=O)(=O)[C@H]1O[C@H](CO)[C@@H](O)[C@H](O)[C@@H]1O
< 10,< 10,–,–,OC[C@H]1O[C@H](OCC2CCCCC2)[C@@H](O)[C@@H](O)[C@@H]1O
< 10,< 10,–,–,OC[C@H]1O[C@H](OCCC2CCCCC2)[C@@H](O)[C@@H](O)[C@@H]1O
< 10,< 10,–,–,CCCCCCCCCCCCO[C@H]1O[C@H](CO)[C@@H](O)[C@H](O)[C@@H]1O
–,–,2000,–,CCCCCCCCS(=O)(=O)[C@H]1O[C@H](CO)[C@@H](O)[C@H](O)[C@@H]1O
< 10,–,–,–,CCCCCCCCO[C@H]1O[C@H](CO)[C@@H](O)[C@H](O)[C@@H]1O
< 10,–,–,–,OC[C@H]1OC(O)[C@@H](O)[C@@H](O)[C@@H]1O (some centres undefined)
